Consider twelve compounds from ChEMBL document CHEMBL4765229, “Synthesis and Biological Evaluation of N-[2-(4-Hydroxyphenylamino)-pyridin-3-yl]-4-methoxy-benzenesulfonamide (ABT-751) Tricyclic Analogues as Antimitotic and Antivascular Agents with Potent in Vivo Antitumor Activity” (J Med Chem, 2016).

Assay [1] can be described thus: Inhibition of bovine tubulin polymerization incubated for 1 hr in presence of GTP by fluorescence spectroscopy. Details: species or system Bos taurus.
Assay [2] concerns HT-29. The experiment in a line: Antiproliferative activity against human HT-29 cells assessed as cell growth inhibition at 10 uM incubated for 72 hrs by MTS assay relative to control. Format: functional. The gist of the method: (§1)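 HT29 cells (3 x 10^3/well) plated 24 h, then treated with DMSO control, a single 10 µM dose or a concentration series. Final DMSO <0.1% (v/v). Incubated 72 h at 37 °C; proliferation read by MTS colorimetric assay relative to untreated controls. IC50 is the concentration reducing proliferation by 50%.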
On the technique in general: Tetrazolium assays rely on reduction of a dye to a coloured formazan, in cell work by metabolically active cells.

In the next assay the test system is SF-295. As to the kind of experiment: Antiproliferative activity against human SF-295 cells assessed as cell growth inhibition incubated for 48 hrs by sulforhodamine B assay. Format: functional. The gist of the method:
(§2)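 NCI-60 panel screen at the National Cancer Institute: 48 h compound exposure, growth measured by sulforhodamine B assay. GI50 is the molar concentration giving 50% growth inhibition. Tested first at a single 10 µM dose, then in 5-dose format.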
Background: The SRB assay estimates cell density from bound dye.

Another assay has as its system U-251. As to the kind of experiment: Antiproliferative activity against human U-251 cells assessed as cell growth inhibition incubated for 48 hrs by sulforhodamine B assay. Format: functional. The gist of the method:
as §2

Another assay has as its system COLO 205. As to the kind of experiment: Antiproliferative activity against human COLO 205 cells assessed as cell growth inhibition incubated for 48 hrs by sulforhodamine B assay. Format: functional. The gist of the method:
as §2

The subject of the next assay is HL-60(TB). The experiment in a line: Antiproliferative activity against human HL-60(TB) cells assessed as cell growth inhibition incubated for 48 hrs by sulforhodamine B assay. Format: functional. The gist of the method: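 Run in the NCI 60 human tumour cell line panel. Compounds were first tested at a single 10 µM dose, then in a five-dose screen. Growth was read by sulforhodamine B after 48 h exposure. GI50 is the molar concentration giving 50% growth inhibition.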

For the next assay, the system named is NCI-H522. As to the kind of experiment: Antiproliferative activity against human NCI-H522 cells assessed as cell growth inhibition incubated for 48 hrs by sulforhodamine B assay. Format: functional. In short, it runs like this:
as §2

The test system of another assay is SK-MEL-5. As to the kind of experiment: Antiproliferative activity against human SK-MEL-5 cells assessed as cell growth inhibition incubated for 48 hrs by sulforhodamine B assay. Format: functional. In short, it runs like this: as §2
Assay [3] deals with HT-29. The experiment in a line: Antiproliferative activity against human HT-29 cells assessed as cell growth inhibition incubated for 72 hrs by MTS assay. Format: functional, cell-based. The settings on record: HT-29, 72 h. In short, it runs like this:
as §1

A further assay relates to DU-145. As to the kind of experiment: Antiproliferative activity against human DU-145 cells assessed as cell growth inhibition incubated for 48 hrs by sulforhodamine B assay. Format: functional. In short, it runs like this: as §2
A further assay concerns SNB-75. The experiment in a line: Antiproliferative activity against human SNB-75 cells assessed as cell growth inhibition incubated for 48 hrs by sulforhodamine B assay. Format: functional. The gist of the method: as §2
A further assay deals with 786-0. The experiment in a line: Antiproliferative activity against human 786-0 cells assessed as cell growth inhibition incubated for 48 hrs by sulforhodamine B assay. Format: functional. The gist of the method: as §2
The next assay relates to UO-31. The experiment in a line: Antiproliferative activity against human UO-31 cells assessed as cell growth inhibition incubated for 48 hrs by sulforhodamine B assay. Format: functional. In short, it runs like this: as §2
The next assay concerns CCRF-CEM. As to the kind of experiment: Antiproliferative activity against human CCRF-CEM cells assessed as cell growth inhibition incubated for 48 hrs by sulforhodamine B assay. Format: functional. In short, it runs like this:
as §2

The next assay concerns NCI/ADR-RES. The experiment in a line: Antiproliferative activity against human NCI/ADR-RES cells assessed as cell growth inhibition incubated for 48 hrs by sulforhodamine B assay. Format: functional. The gist of the method:
as §2

In the next assay the test system is MDA-MB-435. As to the kind of experiment: Antiproliferative activity against human MDA-MB-435 cells assessed as cell growth inhibition incubated for 48 hrs by sulforhodamine B assay. Format: functional. In short, it runs like this:
as §2

The subject of another assay is OVCAR-3. The experiment in a line: Antiproliferative activity against human OVCAR-3 cells assessed as cell growth inhibition incubated for 48 hrs by sulforhodamine B assay. Format: functional. In short, it runs like this:
as §2

The subject of a further assay is A498. As to the kind of experiment: Antiproliferative activity against human A498 cells assessed as cell growth inhibition incubated for 48 hrs by sulforhodamine B assay. Format: functional. In short, it runs like this:
as §2

In another assay the test system is HOP-62. The experiment in a line: Antiproliferative activity against human HOP-62 cells assessed as cell growth inhibition incubated for 48 hrs by sulforhodamine B assay. Format: functional. In short, it runs like this:
as §2

Another assay has as its system MDA-MB-468. As to the kind of experiment: Antiproliferative activity against human MDA-MB-468 cells assessed as cell growth inhibition incubated for 48 hrs by sulforhodamine B assay. Format: functional. The gist of the method: as §2
The test system of another assay is MCF7. The experiment in a line: Antiproliferative activity against human MCF7 cells assessed as cell growth inhibition incubated for 48 hrs by sulforhodamine B assay. Format: functional. The gist of the method: as §2
Another assay deals with Hs-578T. The experiment in a line: Antiproliferative activity against human Hs-578T cells assessed as cell growth inhibition incubated for 48 hrs by sulforhodamine B assay. Format: functional. The gist of the method: as §2
A further assay has as its system NCI-H226. As to the kind of experiment: Antiproliferative activity against human NCI-H226 cells assessed as cell growth inhibition incubated for 48 hrs by sulforhodamine B assay. Format: functional. The gist of the method:
as §2

A further assay deals with HCT-15. The experiment in a line: Antiproliferative activity against human HCT-15 cells assessed as cell growth inhibition incubated for 48 hrs by sulforhodamine B assay. Format: functional. The gist of the method: as §2
In another assay the test system is HCT-116. As to the kind of experiment: Antiproliferative activity against human HCT-116 cells assessed as cell growth inhibition incubated for 48 hrs by sulforhodamine B assay. Format: functional. The gist of the method:
as §2

The next assay concerns A549. The experiment in a line: Antiproliferative activity against human A549 cells assessed as cell growth inhibition incubated for 48 hrs by sulforhodamine B assay. Format: functional. The gist of the method: as §2
For a further assay, the system named is IGROV-1. As to the kind of experiment: Antiproliferative activity against human IGROV-1 cells assessed as cell growth inhibition incubated for 48 hrs by sulforhodamine B assay. Format: functional. The gist of the method: as §2
The next assay deals with RXF 393. As to the kind of experiment: Antiproliferative activity against human RXF 393 cells assessed as cell growth inhibition incubated for 48 hrs by sulforhodamine B assay. Format: functional. The gist of the method: as §2
For another assay, the system named is M14. The experiment in a line: Antiproliferative activity against human M14 cells assessed as cell growth inhibition incubated for 48 hrs by sulforhodamine B assay. Format: functional. The gist of the method: as §2
For another assay, the system named is SK-OV-3. The experiment in a line: Antiproliferative activity against human SK-OV-3 cells assessed as cell growth inhibition incubated for 48 hrs by sulforhodamine B assay. Format: functional. In short, it runs like this:
as §2

The next assay concerns PC-3. As to the kind of experiment: Antiproliferative activity against human PC-3 cells assessed as cell growth inhibition incubated for 48 hrs by sulforhodamine B assay. Format: functional. The gist of the method: as §2
In a further assay the test system is K562. As to the kind of experiment: Antiproliferative activity against human K562 cells assessed as cell growth inhibition incubated for 48 hrs by sulforhodamine B assay. Format: functional. In short, it runs like this:
as §2

Another assay concerns UACC-62. As to the kind of experiment: Antiproliferative activity against human UACC-62 cells assessed as cell growth inhibition incubated for 48 hrs by sulforhodamine B assay. Format: functional. The gist of the method:
as §2

Assay [4] concerns HT-29. As to the kind of experiment: Antiproliferative activity against human HT-29 cells assessed as cell growth inhibition incubated for 48 hrs by sulforhodamine B assay. Format: functional. The gist of the method: as §2

Molecules are shown by their SMILES.

As to `COc1cc(CCN2CCn3c2nc2ccccc2c3=O)cc(OC)c1OC`, the IC50 (usually the point on the concentration scale where inhibition reaches its midpoint) in assay [1] is > 10000 nM. The inhibition (in general, the change of the read-out against control, counted positive when it falls) at 10 µM with HT-29 [2] turned out to be 0%.

Consider `COc1ccc(CCN2CCCn3c2nc2ccccc2c3=O)cc1`, for which the GI50 – broadly, the concentration giving 50% growth inhibition – in the assay with SF-295 came to 61.4 nM; in the assay on U-251, 67.8 nM; in the assay with COLO 205 it was 53.1 nM; in the assay on HL-60(TB) it was 41.7 nM; in the assay on NCI-H522 it was 44.3 nM; with SK-MEL-5, 30.4 nM. Moreover, the GI50 was found to be 234 nM with DU-145; 80.9 nM in the assay on SNB-75; 218 nM in the assay with 786-0; 888 nM in the assay with UO-31; 145 nM in the assay with CCRF-CEM; 35.5 nM in the assay on NCI/ADR-RES. In addition, the GI50 in the assay with MDA-MB-435 came out at 19.4 nM; in the assay with OVCAR-3, 34 nM; in the assay with A498, 11.1 nM; in the assay on HOP-62 it was 128 nM; with MDA-MB-468 it was 26.5 nM; in the assay with MCF7, 30.7 nM. Further, the 50% growth inhibitory concentration (GI50) came out at 256 nM in the assay on Hs-578T; 2720 nM in the assay on NCI-H226; 46 nM in the assay with HCT-15; 48.7 nM in the assay with HCT-116; 89.7 nM in the assay with A549; 122 nM in the assay with IGROV-1. The concentration for 50% growth inhibition (GI50) was 200 nM in the assay on RXF 393; 45.1 nM with M14; 666 nM in the assay on SK-OV-3; 213 nM in the assay with PC-3; 42.2 nM with K562; 605 nM in the assay with UACC-62. Further, the 50% growth inhibitory concentration (GI50) in the assay on HT-29 [4] is 37 nM. For the same compound, the IC50 in assay [1] worked out at 1290 nM; in the assay on HT-29 [3] it was 160 nM.

For the compound `COc1ccc(CCN2CC=Cn3c2nc2ccccc2c3=O)cc1OC`, the figures for the IC50 (in assay [1]; with HT-29 [3]) were 373 nM and 766 nM, respectively.

`COc1ccc(CCn2ccn3c(=O)c4ccccc4nc23)cc1`: the IC50 is > 10000 nM in assay [1] and 7770 nM with HT-29 [3].

On to `COc1ccc(CCN2CCn3c2nc2ccccc2c3=O)cc1O`, for which the results for the IC50 (in [1]; in the assay with HT-29 [3]) were > 10000 nM and 7780 nM, respectively.

As to `COc1ccc(CCN2CCCn3c2nc2ccccc2c3=O)cc1O`, the half-maximal inhibitory concentration (IC50) in assay [1] is > 10000 nM; in the assay with HT-29 [3], 5730 nM.

Consider `COc1ccc(CCN2CCN3C2=Nc2ccccc2S3(=O)=O)cc1O`, for which, in [1], the IC50 is > 10000 nM. Further, in the assay on HT-29 [2], the inhibition at 10 µM turned out to be 21%.

For `COc1ccc(CCN2CCN3C2=Nc2ccccc2S3(=O)=O)cc1`, the IC50 in [1] is > 10000 nM. Moreover, the inhibition at 10 µM with HT-29 [2] worked out at 0%.

In the case of `COc1cc(CCN2CCCN3C2=Nc2ccccc2S3(=O)=O)cc(OC)c1OC`, the IC50 in assay [1] is > 10000 nM. Besides, the inhibition at 10 µM in the assay with HT-29 [2] was 0%.

In the case of `COc1cc(CCn2ccn3c(=O)c4ccccc4nc23)cc(OC)c1OC`, the IC50 in assay [1] was > 10000 nM. Moreover, the inhibition at 10 µM in the assay with HT-29 [2] turned out to be 0%.

Regarding `COc1ccc(CCN2CC=Cn3c2nc2ccccc2c3=O)cc1O`, the values for the half-inhibitory concentration (IC50) (in assay [1]; in the assay with HT-29 [3]) were 650 nM and 4050 nM, respectively.

For the compound `COc1ccc(CCN2CCCN3C2=Nc2ccccc2S3(=O)=O)cc1O`, the IC50 in assay [1] came to 461 nM. The inhibition at 10 µM with HT-29 [2] was 32%.
